# From ChEMBL document CHEMBL5724801, “EUbOPEN Chemogenomics Library - Multiplex” (2024)
# Where “and” joins values, the source holds several entries; their conditions need not be identical. Identical values can stand only once.
# Tested on: Fibroblast
# Experiment: Multiplex assay against human fibroblast
# Format: toxicity, cell-based
# Settings: 12 h, 1 µM, compound concentration 1 uM
# In short: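 Values for tubulin, mitochondrial-mass and membrane-permeability phenotypes are per cents of cells with healthy nuclei. These cells were identified by CellPathfinder machine-learning gating of live cells that had been stained at seeding with Hoechst33342, BioTracker Green Microtubule Cytoskeleton Dye, MitoTracker Red and Annexin V Alexa Fluor 680 and imaged on a CQ1 microscope at 37°C and 5% CO2 after compound addition. The gating first set Hoechst high-intensity objects apart from normal cells, then split normal cells into healthy, pyknosed or fragmented nuclei, and pyknosed cells into mitotic or apoptotic.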
Compound,Population Apoptotic (%),Population Fragmented Nuclei (%),Population Healthy Nuclei (%),Population Hoechst High Intensity Objects (%),Population Membrane Permeable-Phenotype (%),Population Mitochondria Different-Phenotype (%),Population Mitotic Cells (%),Population Normal (%),Population Pyknosed Nuclei (%),Population Tubulin-Different-Phenotype (%)
CCCCC(=O)N(Cc1ccc(-c2ccccc2-c2nnn[nH]2)cc1)[C@H](C(=O)O)C(C)C,45% and 44%,9% and 21%,74% and 54%,4% and 3%,0% and 8%,0% and 6%,54% and 55%,95% and 96%,16% and 24%,20% and 36%
CNC[C@H](O)c1ccc(O)c(O)c1 [EPINEPHRINE],36% and 40%,17% and 38%,66% and 44%,1%,–,3% and 7%,63% and 60%,98%,16% and 17%,15% and 42%
CC(C)c1ccc(/C=N/NC(=O)c2ccc(O)cc2)cc1,12.07% and 15.38%,10.89% and 4%,60.4% and 76.5%,0%,4.1% and 2.61%,6.56% and 9.15%,87.93% and 84.62%,100%,28.71% and 19.5%,12.3% and 17.65%
COc1ccc2nc3ccc(OC)cc3c(SCCCN)c2c1.Cl,27.78% and 22.73%,27.67% and 18.52%,58.1% and 71.3%,0%,4.08% and 5.19%,10.88% and 10.39%,72.22% and 77.27%,100%,14.23% and 10.19%,28.57% and 25.97%

# Same assay, conditions: 12 h, 1 µM, compound concentration 1 uM
row,Compound,Total Cell Count
1,CCCCC(=O)N(Cc1ccc(-c2ccccc2-c2nnn[nH]2)cc1)[C@H](C(=O)O)C(C)C,143 and 156
2,CC(C)c1ccc(/C=N/NC(=O)c2ccc(O)cc2)cc1,202 and 200
3,COc1ccc2nc3ccc(OC)cc3c(SCCCN)c2c1.Cl,253 and 216

# Same assay, conditions: 12 h, 10 µM, compound concentration 10 uM
Compound,Population Apoptotic (%),Population Fragmented Nuclei (%),Population Healthy Nuclei (%),Population Hoechst High Intensity Objects (%),Population Membrane Permeable-Phenotype (%),Population Mitochondria Different-Phenotype (%),Population Mitotic Cells (%),Population Normal (%),Population Pyknosed Nuclei (%),Population Tubulin-Different-Phenotype (%)
CCCCC(=O)N(Cc1ccc(-c2ccccc2-c2nnn[nH]2)cc1)[C@H](C(=O)O)C(C)C,37%,20% and 27%,56% and 42%,0% and 3%,3% and 11%,3% and 11%,62%,100% and 96%,22% and 29%,23% and 51%
CNC[C@H](O)c1ccc(O)c(O)c1 [EPINEPHRINE],40% and 32%,18% and 39%,61% and 37%,3% and 7%,–,6% and 8%,60% and 67%,96% and 92%,20% and 23%,23% and 55%
CC(C)c1ccc(/C=N/NC(=O)c2ccc(O)cc2)cc1,–,13.41% and 4.65%,61.45% and 73.02%,0%,8.18% and 2.55%,6.36% and 9.55%,95.56% and 77.08%,100%,25.14% and 22.33%,20% and 17.2%
COc1ccc2nc3ccc(OC)cc3c(SCCCN)c2c1.Cl,50%,83.22% and 87.99%,15.99% and 11.88%,0.3% and 6.47%,6.17% and 4.52%,24.69% and 15.25%,50%,99.7% and 93.53%,0.79% and 0.13%,53.09% and 68.93%

# Same assay, conditions: 12 h, 10 µM, compound concentration 10 uM
row,Compound,Total Cell Count
1,CCCCC(=O)N(Cc1ccc(-c2ccccc2-c2nnn[nH]2)cc1)[C@H](C(=O)O)C(C)C,106 and 130
2,CC(C)c1ccc(/C=N/NC(=O)c2ccc(O)cc2)cc1,179 and 215
3,COc1ccc2nc3ccc(OC)cc3c(SCCCN)c2c1.Cl,1016 and 1593

# Same assay, conditions: 24 h, 1 µM, compound concentration 1 uM
Compound,Population Apoptotic (%),Population Fragmented Nuclei (%),Population Healthy Nuclei (%),Population Hoechst High Intensity Objects (%),Population Membrane Permeable-Phenotype (%),Population Mitochondria Different-Phenotype (%),Population Mitotic Cells (%),Population Normal (%),Population Pyknosed Nuclei (%),Population Tubulin-Different-Phenotype (%)
CCCCC(=O)N(Cc1ccc(-c2ccccc2-c2nnn[nH]2)cc1)[C@H](C(=O)O)C(C)C,66% and 38%,15% and 21%,70% and 52%,0% and 2%,1% and 2%,2% and 1%,33% and 61%,99% and 97%,14% and 25%,17% and 25%
CNC[C@H](O)c1ccc(O)c(O)c1 [EPINEPHRINE],54% and 23%,–,70% and 47%,0% and 3%,0% and 12%,3% and 6%,45% and 76%,99% and 96%,16% and 14%,11% and 32%
CC(C)c1ccc(/C=N/NC(=O)c2ccc(O)cc2)cc1,15% and 14.81%,10.53% and 4.39%,71.93% and 82.44%,0%,1.83% and 3.55%,4.27% and 7.1%,85% and 85.19%,100%,17.54% and 13.17%,12.2% and 18.34%
COc1ccc2nc3ccc(OC)cc3c(SCCCN)c2c1.Cl,7.41% and 18.18%,25% and 14.63%,63.36% and 74.63%,0%,4.76% and 3.27%,5.44% and 7.84%,92.59% and 81.82%,100%,11.64% and 10.73%,25.17% and 21.57%

# Same assay, conditions: 24 h, 1 µM, compound concentration 1 uM
row,Compound,Total Cell Count
1,CCCCC(=O)N(Cc1ccc(-c2ccccc2-c2nnn[nH]2)cc1)[C@H](C(=O)O)C(C)C,146 and 145
2,CC(C)c1ccc(/C=N/NC(=O)c2ccc(O)cc2)cc1,228 and 205
3,COc1ccc2nc3ccc(OC)cc3c(SCCCN)c2c1.Cl,232 and 205

# Same assay, conditions: 24 h, 10 µM, compound concentration 10 uM
Compound,Population Apoptotic (%),Population Fragmented Nuclei (%),Population Healthy Nuclei (%),Population Hoechst High Intensity Objects (%),Population Membrane Permeable-Phenotype (%),Population Mitochondria Different-Phenotype (%),Population Mitotic Cells (%),Population Normal (%),Population Pyknosed Nuclei (%),Population Tubulin-Different-Phenotype (%)
CCCCC(=O)N(Cc1ccc(-c2ccccc2-c2nnn[nH]2)cc1)[C@H](C(=O)O)C(C)C,48% and 35%,18% and 25%,56% and 44%,2% and 4%,0% and 9%,1% and 10%,51% and 64%,97% and 95%,25% and 29%,31% and 65%
CNC[C@H](O)c1ccc(O)c(O)c1 [EPINEPHRINE],65% and 38%,16% and 39%,60% and 44%,3%,0% and 12%,5% and 4%,34% and 61%,96%,23% and 15%,21% and 51%
CC(C)c1ccc(/C=N/NC(=O)c2ccc(O)cc2)cc1,–,10.93% and 4.82%,66.12% and 76.75%,0%,5.79% and 3.43%,7.44% and 5.14%,95.24% and 83.33%,100%,22.95% and 18.42%,14.88% and 16%
COc1ccc2nc3ccc(OC)cc3c(SCCCN)c2c1.Cl,–,83.95% and 88.56%,15.31% and 11.32%,0% and 5.09%,1.21% and 3.16%,27.27% and 24.21%,87.5% and 50%,100% and 94.91%,0.74% and 0.12%,47.27% and 59.47%

# Same assay, conditions: 24 h, 10 µM, compound concentration 10 uM
row,Compound,Total Cell Count
1,CCCCC(=O)N(Cc1ccc(-c2ccccc2-c2nnn[nH]2)cc1)[C@H](C(=O)O)C(C)C,110 and 130
2,CC(C)c1ccc(/C=N/NC(=O)c2ccc(O)cc2)cc1,183 and 228
3,COc1ccc2nc3ccc(OC)cc3c(SCCCN)c2c1.Cl,1078 and 1768

# Same assay, conditions: 48 h, 1 µM, compound concentration 1 uM
Compound,Population Apoptotic (%),Population Fragmented Nuclei (%),Population Healthy Nuclei (%),Population Hoechst High Intensity Objects (%),Population Membrane Permeable-Phenotype (%),Population Mitochondria Different-Phenotype (%),Population Mitotic Cells (%),Population Normal (%),Population Pyknosed Nuclei (%),Population Tubulin-Different-Phenotype (%)
CCCCC(=O)N(Cc1ccc(-c2ccccc2-c2nnn[nH]2)cc1)[C@H](C(=O)O)C(C)C,80% and 40%,18% and 27%,71% and 51%,6% and 3%,0% and 1%,1% and 3%,20% and 59%,93% and 96%,10% and 21%,17% and 33%
CNC[C@H](O)c1ccc(O)c(O)c1 [EPINEPHRINE],50% and 38%,17% and 41%,67% and 48%,1%,0% and 6%,6% and 5%,50% and 61%,98%,15% and 10%,23% and 45%
CC(C)c1ccc(/C=N/NC(=O)c2ccc(O)cc2)cc1,27.27% and 44.44%,8% and 5.96%,87.11% and 89.91%,0%,1.02% and 3.57%,–,72.73% and 55.56%,100%,4.89% and 4.13%,9.18% and 15.31%
COc1ccc2nc3ccc(OC)cc3c(SCCCN)c2c1.Cl,–,28.35% and 15.03%,66.14% and 83.42%,0%,1.79% and 1.24%,–,71.43% and 100%,100%,5.51% and 1.55%,18.45% and 20.5%

# Same assay, conditions: 48 h, 1 µM, compound concentration 1 uM
row,Compound,Total Cell Count
1,CCCCC(=O)N(Cc1ccc(-c2ccccc2-c2nnn[nH]2)cc1)[C@H](C(=O)O)C(C)C,153 and 155
2,CC(C)c1ccc(/C=N/NC(=O)c2ccc(O)cc2)cc1,225 and 218
3,COc1ccc2nc3ccc(OC)cc3c(SCCCN)c2c1.Cl,254 and 193

# Same assay, conditions: 48 h, 10 µM, compound concentration 10 uM
Compound,Population Apoptotic (%),Population Fragmented Nuclei (%),Population Healthy Nuclei (%),Population Hoechst High Intensity Objects (%),Population Membrane Permeable-Phenotype (%),Population Mitochondria Different-Phenotype (%),Population Mitotic Cells (%),Population Normal (%),Population Pyknosed Nuclei (%),Population Tubulin-Different-Phenotype (%)
CCCCC(=O)N(Cc1ccc(-c2ccccc2-c2nnn[nH]2)cc1)[C@H](C(=O)O)C(C)C,64% and 57%,28% and 39%,56% and 39%,4%,0% and 7%,5%,35% and 42%,95%,15% and 20%,30% and 69%
CNC[C@H](O)c1ccc(O)c(O)c1 [EPINEPHRINE],77% and 37%,20% and 50%,65% and 44%,2% and 3%,2% and 6%,4% and 3%,22% and 62%,97% and 96%,13% and 5%,32% and 46%
CC(C)c1ccc(/C=N/NC(=O)c2ccc(O)cc2)cc1,40% and 30%,13.54% and 4.26%,78.65% and 87.23%,0%,3.31% and 2.44%,6.62% and 1.95%,60% and 70%,100%,7.81% and 8.51%,10.6% and 14.63%
COc1ccc2nc3ccc(OC)cc3c(SCCCN)c2c1.Cl,60%,84.38% and 88.09%,15.23% and 11.61%,1.01% and 7.64%,2.56% and 4.71%,6.67% and 4.19%,40%,98.99% and 92.36%,0.39% and 0.3%,27.69% and 51.83%

# Same assay, conditions: 48 h, 10 µM, compound concentration 10 uM
row,Compound,Total Cell Count
1,CCCCC(=O)N(Cc1ccc(-c2ccccc2-c2nnn[nH]2)cc1)[C@H](C(=O)O)C(C)C,112 and 141
2,CC(C)c1ccc(/C=N/NC(=O)c2ccc(O)cc2)cc1,192 and 235
3,COc1ccc2nc3ccc(OC)cc3c(SCCCN)c2c1.Cl,1293 and 1781
